# Test results reported in ChEMBL document CHEMBL1687801, “Pharmacokinetics-pharmacodynamics of a respiratory syncytial virus fusion inhibitor in the cotton rat model” (Antimicrob Agents Chemother, 2010).
# Assays:
# [1] = Drug level in Sprague-Dawley rat lung tissue at 10 mg/kg, iv administered as single bolus dose measured after 3 hrs; format: ADME, organism-based; design: dose 10 mg/kg, route intravenous; conditions: read-out: Drug uptake
# [2] = AUC (0 to 24 hrs) in Sprague-Dawley rat bronchoalveolar lavage fluid at 10 mg/kg, iv administered as single bolus dose; format: ADME, organism-based, Lung; design: time < 24 hr, dose 10 mg/kg, route intravenous; conditions: in vivo
# [3] = tested on: Respiratory syncytial virus; test: Antiviral activity against respiratory syncytial virus long strain infected in cotton rat assessed as maximum reduction in epithelial lining fluid viral load at 200 ng/ml plasma concentration; format: functional; design: scale not given: the % may be the effect or the level left
# Outline: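 Plasma was drawn at 24 h after single s.c. nanocrystal doses (12.5–200 mg/kg) to cotton rats, just before intranasal RSV inoculation, and assayed by LC-MS/MS. Individual day-4 plaque-assay ELF titer reductions were plotted against this plasma concentration and fitted to a simple E_max model, E = (E_max × C24h)/(C24h + EC50).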
# [4] = tested on: Respiratory syncytial virus; test: Antiviral activity against respiratory syncytial virus long strain infected in cotton rat assessed as log reduction in epithelial lining fluid viral load at 100 mg/kg, sc single dose administered 24 hrs before viral infection by qRT-PCR assay; format: functional; conditions: route subcutaneous
# Outline: (§1)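 Nanocrystal suspension was given as a single s.c. dose to cotton rats (six per cohort). RSV Long (10⁶ PFU) was inoculated intranasally 24 h later. On day 4, BALF from a single 2.5 ml PBS lavage was lysed with DTT and lysis buffer, and RNA was extracted with an internal control. Monoplex real-time RT-PCR was run in duplicate against an eight-point 10-fold RSV RNA standard. Titers were urea-corrected to ELF; reduction was taken versus untreated controls.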
# [5] = tested on: Respiratory syncytial virus; test: Antiviral activity against respiratory syncytial virus long strain infected in cotton rat assessed as log reduction in epithelial lining fluid viral load at 50 mg/kg, sc single dose administered 24 hrs before viral infection by plaque assay; format: functional; conditions: route subcutaneous
# Outline: (§2)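 Cotton rats (60–100 g, six per dose cohort) received one s.c. dose of an aqueous slow-release nanocrystal suspension. At 24 h they were anesthetized with isoflurane and given 10⁶ PFU RSV Long intranasally in 0.1 ml. On day 4 lungs were lavaged once with 2.5 ml PBS. BALF supernatant was plaque-titrated on Vero cells (7 days, 37°C, methylene blue). Titers were urea-corrected to ELF; log reduction was taken versus untreated infected controls.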
# [6] = tested on: Respiratory syncytial virus; test: Antiviral activity against respiratory syncytial virus long strain infected in cotton rat assessed as log reduction in epithelial lining fluid viral load at 200 mg/kg, sc single dose administered 24 hrs before viral infection by qRT-PCR assay; format: functional; conditions: route subcutaneous; outline: as §1
# [7] = tested on: Respiratory syncytial virus; test: Antiviral activity against respiratory syncytial virus long strain infected in cotton rat assessed as log reduction in epithelial lining fluid viral load at 25 mg/kg, sc single dose administered 24 hrs before viral infection by qRT-PCR assay; format: functional; conditions: route subcutaneous; outline: as §1
# [8] = Ratio of AUC (0 to 24 hrs) in Sprague-Dawley rat lung tissue to plasma; format: ADME
# [9] = Clearance in Sprague-Dawley rat plasma at 10 mg/kg, iv administered as single bolus dose; format: ADME, organism-based; design: dose 10 mg/kg, route intravenous
# Lung = test: AUC (0 to 24 hrs) in Sprague-Dawley rat lung tissue at 10 mg/kg, iv administered as single bolus dose; format: ADME, organism-based; design: time < 24 hr, dose 10 mg/kg, route intravenous; conditions: in vivo
# [10] = Drug level in cotton rat bronchoalveolar lavage fluid at 10 mg/kg, iv administered as single bolus dose measured after 3 hrs; format: ADME, organism-based, Lung; design: dose 10 mg/kg, route intravenous; conditions: read-out: Drug uptake
# [11] = Volume of distribution at steady state in Sprague-Dawley rat plasma at 10 mg/kg, iv administered as single bolus dose; format: ADME, organism-based; design: dose 10 mg/kg, route intravenous; conditions: read-out: Vdss
# [12] = tested on: Respiratory syncytial virus; test: Antiviral activity against respiratory syncytial virus long strain infected in cotton rat assessed as log reduction in epithelial lining fluid viral load at 100 mg/kg, sc single dose administered 24 hrs before viral infection by plaque assay; format: functional; conditions: route subcutaneous; outline: as §2
# [13] = tested on: Respiratory syncytial virus; test: microbe, parasite or virus in culture; conditions: human respiratory syncytial virus, long, HeLaM
# [14] = Drug level in Sprague-Dawley rat bronchoalveolar lavage fluid at 10 mg/kg, iv administered as single bolus dose measured after 3 hrs; format: ADME, organism-based, Lung; design: dose 10 mg/kg, route intravenous; conditions: read-out: Drug uptake
# [15] = AUC (0 to 24 hrs) in Sprague-Dawley rat plasma at 10 mg/kg, iv administered as single bolus dose; format: ADME, organism-based; design: time < 24 hr, dose 10 mg/kg, route intravenous
# [16] = tested on: Respiratory syncytial virus; test: Antiviral activity against respiratory syncytial virus long strain infected in cotton rat assessed as log reduction in epithelial lining fluid viral load at 200 mg/kg, sc single dose administered 24 hrs before viral infection by plaque assay; format: functional; conditions: route subcutaneous; outline: as §2
# [17] = Drug level in Sprague-Dawley rat plasma at 10 mg/kg, iv administered as single bolus dose measured after 3 hrs; format: ADME, organism-based; design: dose 10 mg/kg, route intravenous; conditions: read-out: Drug uptake
# [18] = Drug level in cotton rat epithelial lining fluid at 10 mg/kg, iv administered as single bolus dose measured after 3 hrs; format: ADME, organism-based; design: dose 10 mg/kg, route intravenous; conditions: read-out: Drug uptake
# [19] = tested on: Respiratory syncytial virus; test: Antiviral activity against respiratory syncytial virus long strain infected in cotton rat assessed as log reduction in epithelial lining fluid viral load at 12.5 mg/kg, sc single dose administered 24 hrs before viral infection by qRT-PCR assay; format: functional; conditions: route subcutaneous; outline: as §1
# [20] = tested on: Respiratory syncytial virus; test: Antiviral activity against respiratory syncytial virus long strain infected in cotton rat assessed as log reduction in epithelial lining fluid viral load at 25 mg/kg, sc single dose administered 24 hrs before viral infection by plaque assay; format: functional; conditions: route subcutaneous; outline: as §2
# [21] = tested on: Respiratory syncytial virus; test: Antiviral activity against respiratory syncytial virus long strain infected in cotton rat assessed as log reduction in epithelial lining fluid viral load at 12.5 mg/kg, sc single dose administered 24 hrs before viral infection by plaque assay; format: functional; conditions: route subcutaneous; outline: as §2
# [22] = tested on: Respiratory syncytial virus; test: Antiviral activity against respiratory syncytial virus long strain infected in cotton rat assessed as log reduction in epithelial lining fluid viral load at 50 mg/kg, sc single dose administered 24 hrs before viral infection by qRT-PCR assay; format: functional; conditions: route subcutaneous; outline: as §1
# Plasma = test: Drug level in cotton rat plasma at 12.5 - 200 mg/kg, sc administered as single dose measured after 24 hrs; format: ADME, organism-based; design: dose 200 mg/kg, route subcutaneous; conditions: in vivo
compound,measurement,setting,value
Cc1ccc(CCCO)c(NCc2ccc3nc(NCCCN4CCOCC4)n(Cc4nc(C)ccc4O)c3c2)c1,concentration at 3 h,[1],9400 ng/mL
same,AUC,[2],170 ng·h/mL
same,Activity,[3],50%
same,log10PFU/ml,[4],1.7
same,log10PFU/ml,[5],0.4
same,log10PFU/ml,[6],2.2
same,log10PFU/ml,[7],0.6
same,Kp,[8],122
same,clearance,[9],143 mL/min/kg
same,AUC,Lung,131000 ng·h/mL
same,concentration at 3 h,[10],23 ng/mL
same,Vd,[11],55 L/kg
same,log10PFU/ml,[12],0.8
same,EC50,[13],0.07 ng/mL
same,concentration at 3 h,[14],11 ng/mL
same,AUC(0-t) at 24 h,[15],1100 ng·h/mL
same,log10PFU/ml,[16],1.2
same,concentration at 3 h,[17],63 ng/mL
same,concentration at 3 h,[18],392 ng/mL
same,log10PFU/ml,[19],0.5
same,log10PFU/ml,[20],0.3
same,log10PFU/ml,[21],0.2
same,log10PFU/ml,[22],1.1
same,Drug uptake,Plasma,Active
